The source of these data is the RNAGym collection of RNA variant scans (doi:10.1126/science.aae0568).

The chains are these.
B1: tRNA (parent)
chain: GUUCCGUUGGCGUAAUGGUAACGCGUCUCCCUCCUAAGGAGAAGACUGCGGGUUCGAGUCCCGUACGGAACG

Fewer inactive variants are shown than the library holds. Some results are limits rather than exact numbers.

The data set covers variants of B1. Description: yeast fitness relative to wild type (ratio to wild type); higher = fitter; tRNA-Arg(CCU), competitive growth, 37 C, YPD. The method, boiled down:
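Genotype frequency changes were the basis for Darwinian fitness relative to wild type. The frequencies came from 100-nucleotide paired-end sequencing of gene amplicons from the start population and each end population of pooled yeast strains with tRNA-Arg(CCU) gene variants at the native locus. Competition ran in YPD at 37°C for 24 hours in six replicates, genotypes needed ≥ 100 starting reads, and estimates < 0.5 were set to 0.5.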
With C24G C31U C60G, the yeast fitness is at most 0.5. As for C24G G48A A57G, the figure is at most 0.5.

Turning to C24U A57C C61A A70G, the yeast fitness was at most 0.5. The same measure for C24G A57U A69C: at most 0.5; for C24G A42U G68A: at most 0.5; for C24G A57G C61A A65C C66U: at most 0.5. As for C24G G38C C46A U53C C61G, the figure is at most 0.5; as for C24U A36G C61U, 0.655. The same measure for C24U A36G C61A: at most 0.5; for C24G C46G G48A C55U U64A A69C: 0.5. Take C24G C60A U64A: the yeast fitness came out at 0.607. The same measure for C24G C29G C33A G48A C55G: at most 0.5; for C24U A37U G41C A70C: at most 0.5. As for C24G G39C A45G U54A C55U, the figure is at most 0.5; as for C24G A42U C49U G67C, at most 0.5; as for C24U A45U A69U, 0.78. As for C24G C34G A43U G67C, the figure is at most 0.5; as for C24G C27A A45C C62G, at most 0.5.

Consider C24G C34U U35A A42C C66A, for which the yeast fitness is at most 0.5.

C24G G25A C34A C46G: the yeast fitness was at most 0.5. As for C24G C46G C66U, the figure is at most 0.5; as for C24G A70U, 0.639; as for C24G C27G A40C U47A, at most 0.5. The same measure for C24G A40U U47A: at most 0.5; for C24G C30G U59G: 0.64; for C24G C27G A45C: at most 0.5. For the variant C24G A37G A42C A70U, the yeast fitness was at most 0.5.

Turning to C24G A57C U64A, the yeast fitness is at most 0.5.

In the case of C24G C29G U32A G52C, the yeast fitness is at most 0.5. The same measure for C24G A40U A43U C49G G50C C61U C66U: at most 0.5; for C24G U28A C31A: at most 0.5; for C24U A37G G63C C66U: 0.581. Regarding C24G C31U C33A G50C, the yeast fitness is at most 0.5.

With C24U A42U A43C, the yeast fitness was determined as 0.889. As for C24U A42U A43U, the figure is 1.02. In the case of C24G U47C U53G U54A G58C, the yeast fitness was at most 0.5. As for C24U A45U C55U, the figure is 0.569; as for C24G C31U A37G G50C A57U, 0.648. On to C24U A37C G58A, for which the yeast fitness was found to be 0.513. The same measure for C24U A45G C46G C55G: 0.588; for C24G A37C G67A: at most 0.5.

For C24U, the yeast fitness came out at 0.983.

In the case of C24G C33G C66U, the yeast fitness was at most 0.5. As for C24G A40C G56U, the figure is at most 0.5.

As for C24G C33G U53C C55U A70G, the yeast fitness stood at 0.57. As for C24G C33G C55U, the figure is at most 0.5; as for C24G C34G G50C C61U, at most 0.5. The same measure for C24G C30G C55G: at most 0.5. The same measure for C24U A36C U53C: at most 0.5; for C24G U28C U54A: at most 0.5; for C24G C30G A70G: 0.638. As to C24G G50U, the yeast fitness came to 0.544. The same measure for C24G C31G A45G C60G: at most 0.5. The same measure for C24U A45G G68C: 0.641; for C24U A45G A57G: 0.787. As for C24U A40G C46A, the figure is 0.723; as for C24G A42G, 0.587.

In the case of C24G A42C, the yeast fitness was 0.63. As for C24G G25A A36C G67U, the figure is at most 0.5; as for C24G C27U C33U G50C A65G G68A, at most 0.5; as for C24G U26A A45C, at most 0.5.

As for C24G G67C, the yeast fitness came to 0.622. As for C24G G67A, the figure is 0.594; as for C24G G67U, at most 0.5.

As to C24G G25A C66U, the yeast fitness turned out to be 0.561. As for C24G C60U A69C, the figure is at most 0.5; as for C24G U28G C46G C66U, at most 0.5. As for C24G A37C U59C C62U G68U, the figure is at most 0.5. The same measure for C24G A40C U47A A69G: at most 0.5; for C24G U35G A45C: at most 0.5; for C24G C60U: 0.61.

C24G U26A C46A C62U: the yeast fitness worked out at 0.578.

In the case of C24U A37G C49G, the yeast fitness was at most 0.5. As for C24G C60U G68A, the figure is 0.789; as for C24G G38C A65U, 0.509. The same measure for C24U A36C A43U: 0.578; for C24G G48A G68A: at most 0.5. The same measure for C24G G56A: 0.618.

Take C24G C27U C33U A57C: the yeast fitness is at most 0.5. For the variant C24G C46U C49G G51C C66G, the yeast fitness worked out at 0.639. With C24G C31U A43G A45C U64A, the yeast fitness was at most 0.5. As for C24G A43G U47A, the figure is at most 0.5; as for C24G C31U G48A C49U, 0.785. With C24G C30A A40C, the yeast fitness came to 0.547. The same measure for C24G C66G: 0.691. The same measure for C24G C66U: 0.533. As to C24G A42G A69U, the yeast fitness is at most 0.5. The same measure for C24U A37C A40G U54A: at most 0.5; for C24G C33A C62A: at most 0.5.

On to C24U A37G A45U, for which the yeast fitness was 0.562. As for C24G A45C C49A G52A, the figure is at most 0.5; as for C24G C34U A36C C46A U54A A57G, 0.566; as for C24G U64A, 0.631. The same measure for C24G U64C: 0.567; for C24G C31G C33A G50C C55G A57U C62U: at most 0.5; for C24G C33U U59C: at most 0.5.

On to C24G C27U U28C, for which the yeast fitness was at most 0.5. The same measure for C24G C27U A43U G52C: at most 0.5. In the case of C24U A37C G39C A43G, the yeast fitness is at most 0.5.

Regarding C24G C31U C33G A42C A43U, the yeast fitness worked out at 0.574. As for C24G A40U G67C, the figure is at most 0.5; as for C24G C29G, at most 0.5; as for C24G C29U, 0.521. The same measure for C24G C33G A36C A37C A42C A45G A65U: at most 0.5. With C24G U53A C55G, the yeast fitness was at most 0.5.

With C24G C55U A65G, the yeast fitness amounted to 0.546. The same measure for C24U A43C C60A: at most 0.5; for C24U A37G G39A G48C A69C: at most 0.5. On to C24G C33U A43G U47A, for which the yeast fitness was 0.682. The same measure for C24G C30U: 0.553; for C24G C30A: 0.777. Take C24G C30G: the yeast fitness came out at 0.53. The same measure for C24G C27G C60U: 0.8; for C24G A43U: 0.703; for C24G A43C: 0.543.

On to C24G C33U A37U C55A G68C, for which the yeast fitness is at most 0.5. As for C24G A65U G68A, the figure is at most 0.5. The same measure for C24U A42U G67A: 0.567; for C24G C30G C31U U35A A36U G44A: 0.695; for C24G G25A A65G: 0.609. Consider C24G A69U, for which the yeast fitness is 0.658.

Take C24G A69G: the yeast fitness was found to be 0.503. The same measure for C24G U32A A43G G50A: at most 0.5; for C24U A43U C55G: 0.588; for C24G U26C C31U U54C: 0.934. As for C24G C34A U35A C46U G48A C60G C66U, the figure is 0.558; as for C24G C29G G67A, 0.57; as for C24G C29G G39C, 0.513. C24G A43C C62U A65G: the yeast fitness was at most 0.5. For the variant C24G A57U, the yeast fitness stood at 0.578. The same measure for C24G A57G: 0.524; for C24G G44C G58C: 0.547.

C24G U28C C29G: the yeast fitness is at most 0.5. As for C24U A42G A70C, the figure is 0.642; as for C24G G48A G52C A57C C60U, at most 0.5. As for C24G C34G G52A, the figure is 0.602; as for C24G C27G, 0.593. Take C24G G41A G51A G56C: the yeast fitness turned out to be 0.556.

Take C24G C55A A65U: the yeast fitness is at most 0.5. On to C24U A37U G63C, for which the yeast fitness is at most 0.5. The same measure for C24G C33U C60G: 0.519; for C24G C34G A40G A45C C66G A69U: 0.596; for C24G C27U C33U G48A G50C G68A: at most 0.5.

Regarding C24G A43C G52C C55U A69C, the yeast fitness is at most 0.5. As for C24G C33U A43G, the figure is at most 0.5; as for C24G C49U G51A C61A A69U, at most 0.5; as for C24G C60G A70G, at most 0.5.

On to C24G U26A C31U A45C A69U, for which the yeast fitness is at most 0.5. As for C24G G68C A70C, the figure is 0.578; as for C24U A36G, 0.88; as for C24U A36U, 0.592. As for C24U A36C, the figure is 0.716; as for C24U A37U C46A A70U, at most 0.5; as for C24G U26C U32A A36C C49G G51C C66U G68A, at most 0.5.

Consider C24G C34U U47A, for which the yeast fitness was at most 0.5. As for C24U A37U A65U A69C, the figure is at most 0.5; as for C24G G25A C31G A57U, 0.532. As for C24G G39C A45G U54A, the figure is at most 0.5; as for C24G C33U U35A C61G, at most 0.5; as for C24G A65G, 0.703. The same measure for C24G U47A C55G: 0.847; for C24G U32A A42C A65U: at most 0.5.

Consider C24U A45C C61G, for which the yeast fitness is at most 0.5. As for C24G C30A C46U G52C, the yeast fitness was at most 0.5. The same measure for C24U A45U: 0.919; for C24G C27U C29G C34G A36G A43U: at most 0.5; for C24G C55U G68C: at most 0.5.
